Here are results for one compound from paper PMC6682138 (ACS Omega, 2019).

SMILES strings stand for the structures.

The test system of this test is A549 cells. The test is described as follows: MTT cytotoxicity assay, A549. Type of test: cell-based, human. To be noted: read-out: IC50 A549, 24 h incubation. The method, boiled down: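 MTT assay. Cells seeded at 2 × 10^4 per well. A549 and HeLa S3 were maintained in DMEM with 10% FBS, 2 mM L-glutamine and antibiotics at 37 °C, 5% CO2. Test compound in DMSO (0.5%) applied at 100–3.125 μM for 24 h. After a PBS wash, cells received fresh DMEM with MTT (5 mg/mL) for 3–4 h in the dark. DMSO was added and absorbance read at 570 nm. Inhibition % = (A−B)/A × 100 versus untreated control, and IC50 taken from viability–concentration curves.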

The term IC50 denotes the concentration at which inhibition is half-maximal. Take `N.N.[Cl][Pt][Cl]` [cisplatin, reference compound]: the IC50 stood at 18 ± 3.1 µM.
